Test system: MS2 coat protein
Assay: apparent Kd, MS2 coat protein; higher = weaker binding; RNA-MaP array; FMN 200 µM where present
Method in brief: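 Binding was read on Illumina sequencing-chip clusters where stalled E. coli RNA polymerase had transcribed each design. A titration of SNAP-549-labelled MS2 coat protein began at 0.7 or 1.5 nM and doubled to 3 µM, once without ligand and once with constant ligand, in 100 mM Tris-HCl pH 7.5, 80 mM KCl, 4 mM MgCl2, BSA, DTT, yeast tRNA and Tween-20. The apparent Kd is the median of filtered per-cluster binding-curve fits, based on green signal normalised to red-channel RNA signal and control-cluster median Fmax.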

[1] = designed as: ON switch for flavin mononucleotide, no ligand
[2] = ligand present: flavin mononucleotide, designed as: ON switch for flavin mononucleotide
[3] = designed as: OFF switch for flavin mononucleotide, no ligand
[4] = ligand present: flavin mononucleotide, designed as: OFF switch for flavin mononucleotide

Sequence | apparent Kd [1] [nM] | apparent Kd [2] [nM] | apparent Kd [3] [nM] | apparent Kd [4] [nM]
CGUAGGAUCCAGAAGGCAUGAACAUGAGGAUCACCCAUGUCAAAAUACAUGAGGAUAUGGAUCCUACGAAAAGUGCGAAAGCAC | 5.11 | 4.38 | – | –
CGUAUGUGAGGAUAUGACAAUGGUAUCUUCGGAUACCAUUGUCAGAAGGUACAUGAGGAUCACCCAUGUAGAUC | – | – | 27.1 | 59.9
CGUCCACAUGAGGAUCACCCAUGUUAGGAUAUAAACGCCGUAGUCCAAGGACGGGCCUUUAGAAGGAGCGCGGG | – | – | 13.9 | 25.6
CGUCGAUACCAGAAGGACAUGAGGAUCACCCAUGUAGGAUAUGGGUGACCGGGAUAGUGGACACAGCGCCCGGGCACAUGCGAC | 13.6 | 8.19 | – | –
CGUCUGUCAGGAUAUAGUUACGUAGACAUGAGGAUCACCCAUGUGACGUGGGACUAGUGACUAGAAGGGACGAACG | – | – | 22.3 | 52.5
CGUGAACGGACGCACUGUUUCCACAUGAGGAUCACCCAUGUGAAGGAUAUGACUGGCGCCACUUGUUAGAAGGUCACUGGGCGA | – | – | 39.8 | 71.1
CGUGCGUAUGUGAGGAUAUGCUGGUCCUUGGAUCAGCAGAAGGCACAUGAGGAUCACCCAUGUGGUGUCGUACA | – | – | 273 | 20.1
CGUGUCAUCGAGAAGGCCUCAACAUGAGGAUCACCCAUGUUGUAAUAUGGGAGGAUAUCGAUGAUACAGCUACGUUUCGUAGCG | 19.1 | 6.07 | – | –
CGUUAAUAUCGAGGAUAUGUCUAGACACAUGAGGAUCACCCAUGUAUGUGUAUAGAAGGCGAUAUUAACAGCAUGUUACAUGCC | 45.5 | 16.3 | – | –
CGUUAAUAUCGAGGAUAUGUCUAGACACAUGAGGAUCACCCAUGUAUGUGUAUAGAAGGCGAUAUUAACAGCAUGUUACAUGCG | 38.3 | 16.7 | – | –
CGUUGGUCAGGAUAUGGUGGGCUGGUGAGAGGGCCGGGUGGCUAGAAGGGACAUGAGGAUCACCCAUGUACGGC | – | – | 40.4 | 28.2
CGUUGGUUAGGAUAUAGCCUCCUGGUGGGAAGGCCGGGUGGCUAGAAGGAACAUGAGGAUCACCCAUGUAUGGA | – | – | 62.6 | 33.3
CGUUGUUCCGCAGGAUAUGCAUUGGAUUACAAUGCAGAAGGGCGAUAACAUGAGGAUCACCCAUGUGUGGACAAUGAGGAAGAG | 792 | 55.2 | – | –
CGUUUAUUUAUGGGUUUAUAUUAUGAGGAUAUCAAUAUUUUAUACAUGAGGAUCACCCAUGUUACUGAGAAGGCAUAAUUAACG | 10.9 | 6.44 | – | –
CUAAAUCAUGUAGGAUAUGCGUGGCGAAGCUAUGCAGAAGGACAUGAGGAUCACCCAUGUUUUUCCGUCUGCGUACAGACGGAA | – | – | 259 | 260
CUAACACAUGAGGAUCACCCAUGUGAGGAUAUGCGUACGUUGUCCGUAGGCGACGUGCGCAGAAGGCGCUUGGU | – | – | 55.8 | 62.8
CUAGUACAUGAGGAUCACCCAUGUCAGGAUAUUGGAUAUGACAUGGAAAACAUGUUUACAAGAAGGGACUAUAG | – | – | 285 | 290
CUAUACAUAUCAGGAUAUCUAUUUCCUACAUGAGGAUCACCCAUGUAGAGGAUCACCCAUGUAAAGGAGAAGGGAUAUGUAUAG | 105 | 20.9 | – | –
CUAUAUAAUACCUCAUGUACAUGAGGAUCACCCAUGUUAACUAAGGAUAUAUUUAUAUUAAUAAAGUAGAAGGUAGUACUAUUU | – | – | 23.4 | 18.8
CUAUAUAAUACCUCAUGUACAUGAGGAUCACCCAUGUUAACUUAGGAUAUAUUUAUAUUGAUAGAGUAGAAGGAAGUACUAUUU | – | – | 15.8 | 13.8
CUAUCAAGCAAGGAUAUGCAAAUAAUUAUUUAUGCAGAAGGUGCAACAUGAGGAUCACCCAUGUUUCUGGGUUU | – | – | 57.4 | 89.6
CUAUUGGCAGGAUAUGCUUUUUUAGACAUGAGGAUCACCCAUGUGAUGAAUUUUGGGUUUGCAGAAGGGCCUGAGU | – | – | 67.1 | 100
CUAUUGGUAACAGGAUAUAUGAGUCCUACAUGAGGAUCACCCAUGUAGGUGGUCAAACGUGAUUAGUAGAAGGGUUACCAAUAG | 12.2 | 6.18 | – | –
CUCAAGUCAGGAUAUCCAGCUGUGUUCCGGGACUCGUAGUUGGAGAAGGGACAUGAGGAUCACCCAUGUCAGCC | – | – | 32.3 | 67.8
CUCAUGUAAGGAUAUCAGUAGUAAAAAAAUAAAAUUACUACUGAGAAGGUACAUGAGGAUCACCCAUGUCCUUG | – | – | 38.8 | 21.6
CUCAUGUGAGGAUAUCAGUAGUAAAAAAAUAAAAUUACUACUGAGAAGGCACAUGAGGAUCACCCAUGUGCAAA | – | – | 95.9 | 105
CUCAUGUGAGGAUAUCAGUAGUAAAAAAAUAAAAUUACUACUGAGAAGGCACAUGAGGAUCACCCAUGUGCCUU | – | – | 15.6 | 12.9
CUCAUGUGAGGAUAUUCGGGCGGGCUCGUUUGGGUUUGUUUGGAGAAGGUACAUGAGGAUCACCCAUGUGCUGG | – | – | 218 | 77.8
